Experimental data of several laboratories.
KDM1A: Lysine-specific histone demethylase 1A (KDM1A, Homo sapiens, UniProt O60341)
PDE5A: cGMP-specific 3',5'-cyclic phosphodiesterase (PDE5A, Homo sapiens, UniProt O76074)
ATAD2B: ATPase family AAA domain-containing protein 2B (ATAD2B, Homo sapiens, UniProt Q9ULI0)
BRD3 BD1: Bromodomain-containing protein 3, BD1 (BRD3, Homo sapiens, UniProt Q15059)

O=C(O)c1ccc(CN2CCC(CN[C@@H]3C[C@H]3c3ccccc3)CC2)cc1
kinact (KDM1A; enzyme activity; inhibitor): 0.013 s⁻¹

CC(=O)N[C@H](C(=O)N[C@H](C(=O)N[C@@H](Cc1ccccc1)C(=O)N[C@H](C(=O)N[C@@H](CO)C(=O)N[C@@H](Cc1c[nH]c2ccccc12)C(=O)N[C@@H](CCC(=O)O)C(=O)N[C@@H](CCC(=O)O)C(=O)N[C@@H](Cc1ccc(O)cc1)C(=O)N[C@@H](CC(C)C)C(=O)N[C@@H](CC(=O)O)C(=O)N[C@@H](Cc1c[nH]c2ccccc12)C(=O)N[C@H](C(N)=O)C(C)C)[C@@H](C)O)C(C)C)[C@@H](C)O
koff (Proprotein convertase subtilisin/kexin type 9 (PCSK9, Homo sapiens, UniProt Q8NBP7); binding; SPR): 0.173 s⁻¹

COC(=O)[C@@H]1Cc2c([nH]c3ccccc23)[C@H](c2ccc(OC)c(OC)c2)N1C(=O)CCl
inhibition (PDE5A; enzyme activity; inhibitor; FP; 50 µM): 48%

O=C(c1ccc(F)cc1)N(Cc1ccccc1)C1CCCCC1
inhibition (Endothelin-1 receptor (EDNRA, Homo sapiens, UniProt P25101); cell-free assay; 10 µM): 0%

CC(C)(C)N1C(=O)[C@H]2Cc3c([nH]c4ccccc34)[C@H](c3cccnc3)N2C1=O
inhibition (PDE5A; enzyme activity; inhibitor; FP; 50 µM): 89%

NS(=O)(=O)c1ccc(Nc2nc(-c3ccc(F)cc3)c3ccccc3n2)cc1
remaining binding (ATAD2B; binding; competition with immobilised ligand; 1 µM): 76%

C[S+]([O-])c1ccc(-c2nc(-c3ccncc3)c(-c3ccc(F)cc3)[nH]2)cc1 (stereo not shown)
ΔTm (BRD3 BD1; thermal stability; DSF; 10 µM): 1.43 °C

CN1CCN(C(=O)[C@H](CCCN[C@@H]2C[C@H]2c2ccc(F)cc2)NC(=O)c2ccc(-n3ccnn3)cc2)CC1
kinact (KDM1A; enzyme activity; inhibitor): 0.018 s⁻¹

Cc1cnc(Nc2ccc(OCCN3CCCC3)cc2)nc1Nc1cccc(S(=O)(=O)NC(C)(C)C)c1
ΔTm (ATAD2B; thermal stability; DSF; 10 µM): -0.06 °C

COc1cc(Cl)c(C(=O)N[C@@H](CN[C@H]2CC[C@@H](N)CC2)Cc2ccc(C#N)cc2)cc1-c1ccc(CN[C@H](C)c2ccc(C)cc2)o1
remaining activity (Testis-specific serine/threonine-protein kinase 4 (TSSK4, Homo sapiens, UniProt Q6SA08); enzyme activity; inhibitor; 1 µM): 98%

Oc1ccc(-c2nc(-c3ccncc3)c(-c3ccc(F)cc3)[nH]2)cc1
ΔTm (BRD3 BD1; thermal stability; DSF; 10 µM): 0.72 °C

Cc1cc2c(cc1N1C(=O)c3cccc4c(Cl)ccc(c34)C1=O)n(C)c(=O)n2C
ΔTm (Bromodomain-containing protein 3, BD2 (BRD3, Homo sapiens, UniProt Q15059); thermal stability; DSF; 10 µM): 0.1 °C

Nc1ncnc2occ(-c3ccc(NC(=O)Nc4cc(C(F)(F)F)ccc4F)cc3)c12
remaining activity (Phosphatidylinositol 4-phosphate 3-kinase C2 domain-containing subunit beta (PIK3C2B, Homo sapiens, UniProt O00750); enzyme activity; inhibitor; 20 µM): 99%
